Results from ChEMBL document CHEMBL4765317, “Novel bacterial topoisomerase inhibitors derived from isomannide” (Eur J Med Chem, 2020).
Values after ≈ are worked out from the molar mass of the structure shown.

Tests used:
CYP2C9 = CYP2C9 (Homo sapiens, UniProt P11712); assay: Inhibition of human liver microsome CYP2C9 at 10 uM in presence of NADPH incubated for 10 to 30 mins by LC-MS-MS analysis; format: ADME; settings: human liver microsomes, time 10-30 min
Enterococcus faecium [1] = assay: Antibacterial activity against Vancomycin-susceptible Enterococcus faecium DRL-4193 assessed as reduction in bacterial growth by CLSI based broth microdilution method; format: functional
[2] = Permeability across basolateral to apical side in human Caco2 cells at 10 uM by LC-MS/MS analysis; format: ADME, cell-based; settings: Caco-2, read-out: permeability
CYP3A4 [3] = target: T1, CYP3A4 (Homo sapiens, UniProt P08684); assay: Residual activity of human liver microsome CYP3A4 at 3 uM in presence of NADPH incubated for 10 to 30 mins by LC-MS-MS analysis; settings: human liver microsomes
T1 sequence (P08684 whole entry): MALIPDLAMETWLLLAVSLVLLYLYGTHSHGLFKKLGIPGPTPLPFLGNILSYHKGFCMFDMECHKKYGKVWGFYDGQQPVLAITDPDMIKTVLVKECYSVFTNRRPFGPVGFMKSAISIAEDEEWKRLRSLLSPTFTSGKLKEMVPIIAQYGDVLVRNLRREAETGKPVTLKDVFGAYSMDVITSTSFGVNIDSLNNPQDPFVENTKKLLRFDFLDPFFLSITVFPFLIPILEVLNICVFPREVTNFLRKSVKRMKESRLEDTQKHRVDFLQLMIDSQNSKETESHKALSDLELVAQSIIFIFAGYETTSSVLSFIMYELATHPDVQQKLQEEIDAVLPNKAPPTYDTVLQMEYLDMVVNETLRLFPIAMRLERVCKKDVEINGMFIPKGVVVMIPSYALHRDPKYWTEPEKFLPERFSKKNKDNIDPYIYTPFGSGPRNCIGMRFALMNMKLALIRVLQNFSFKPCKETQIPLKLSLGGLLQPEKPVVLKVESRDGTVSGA

[4] = target: Sodium-dependent noradrenaline transporter (Homo sapiens) (UniProt P23975); assay: Inhibition of recombinant human full length Norepinephrine transporter expressed in dog MDCK cells at 100 uM in presence of [125I]-RTI-55 incubated for 180 mins by scintillation counting method relative to control; format: cell-based; settings: CHO-K1
Summary of the method: (§1)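 Off-target screen against a panel of 44 receptors, enzymes and transporters, run in duplicate at a single 100 µM concentration. Results are given as % inhibition. No concentration-response follow-up was done.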

Nav1.5 (late current) = Nav1.5 (late current) (Homo sapiens, UniProt Q14524); assay: Inhibition of recombinant human Nav1.5 late expressed in human HEK293 cells at 100 uM in presence of ATXII by automated Qpatch clamp assay relative to control; format: ADME, cell-based; settings: HEK293 cells expressing recombinant human Nav1.5
Nav1.5 (late current), sequence (Q14524 whole entry): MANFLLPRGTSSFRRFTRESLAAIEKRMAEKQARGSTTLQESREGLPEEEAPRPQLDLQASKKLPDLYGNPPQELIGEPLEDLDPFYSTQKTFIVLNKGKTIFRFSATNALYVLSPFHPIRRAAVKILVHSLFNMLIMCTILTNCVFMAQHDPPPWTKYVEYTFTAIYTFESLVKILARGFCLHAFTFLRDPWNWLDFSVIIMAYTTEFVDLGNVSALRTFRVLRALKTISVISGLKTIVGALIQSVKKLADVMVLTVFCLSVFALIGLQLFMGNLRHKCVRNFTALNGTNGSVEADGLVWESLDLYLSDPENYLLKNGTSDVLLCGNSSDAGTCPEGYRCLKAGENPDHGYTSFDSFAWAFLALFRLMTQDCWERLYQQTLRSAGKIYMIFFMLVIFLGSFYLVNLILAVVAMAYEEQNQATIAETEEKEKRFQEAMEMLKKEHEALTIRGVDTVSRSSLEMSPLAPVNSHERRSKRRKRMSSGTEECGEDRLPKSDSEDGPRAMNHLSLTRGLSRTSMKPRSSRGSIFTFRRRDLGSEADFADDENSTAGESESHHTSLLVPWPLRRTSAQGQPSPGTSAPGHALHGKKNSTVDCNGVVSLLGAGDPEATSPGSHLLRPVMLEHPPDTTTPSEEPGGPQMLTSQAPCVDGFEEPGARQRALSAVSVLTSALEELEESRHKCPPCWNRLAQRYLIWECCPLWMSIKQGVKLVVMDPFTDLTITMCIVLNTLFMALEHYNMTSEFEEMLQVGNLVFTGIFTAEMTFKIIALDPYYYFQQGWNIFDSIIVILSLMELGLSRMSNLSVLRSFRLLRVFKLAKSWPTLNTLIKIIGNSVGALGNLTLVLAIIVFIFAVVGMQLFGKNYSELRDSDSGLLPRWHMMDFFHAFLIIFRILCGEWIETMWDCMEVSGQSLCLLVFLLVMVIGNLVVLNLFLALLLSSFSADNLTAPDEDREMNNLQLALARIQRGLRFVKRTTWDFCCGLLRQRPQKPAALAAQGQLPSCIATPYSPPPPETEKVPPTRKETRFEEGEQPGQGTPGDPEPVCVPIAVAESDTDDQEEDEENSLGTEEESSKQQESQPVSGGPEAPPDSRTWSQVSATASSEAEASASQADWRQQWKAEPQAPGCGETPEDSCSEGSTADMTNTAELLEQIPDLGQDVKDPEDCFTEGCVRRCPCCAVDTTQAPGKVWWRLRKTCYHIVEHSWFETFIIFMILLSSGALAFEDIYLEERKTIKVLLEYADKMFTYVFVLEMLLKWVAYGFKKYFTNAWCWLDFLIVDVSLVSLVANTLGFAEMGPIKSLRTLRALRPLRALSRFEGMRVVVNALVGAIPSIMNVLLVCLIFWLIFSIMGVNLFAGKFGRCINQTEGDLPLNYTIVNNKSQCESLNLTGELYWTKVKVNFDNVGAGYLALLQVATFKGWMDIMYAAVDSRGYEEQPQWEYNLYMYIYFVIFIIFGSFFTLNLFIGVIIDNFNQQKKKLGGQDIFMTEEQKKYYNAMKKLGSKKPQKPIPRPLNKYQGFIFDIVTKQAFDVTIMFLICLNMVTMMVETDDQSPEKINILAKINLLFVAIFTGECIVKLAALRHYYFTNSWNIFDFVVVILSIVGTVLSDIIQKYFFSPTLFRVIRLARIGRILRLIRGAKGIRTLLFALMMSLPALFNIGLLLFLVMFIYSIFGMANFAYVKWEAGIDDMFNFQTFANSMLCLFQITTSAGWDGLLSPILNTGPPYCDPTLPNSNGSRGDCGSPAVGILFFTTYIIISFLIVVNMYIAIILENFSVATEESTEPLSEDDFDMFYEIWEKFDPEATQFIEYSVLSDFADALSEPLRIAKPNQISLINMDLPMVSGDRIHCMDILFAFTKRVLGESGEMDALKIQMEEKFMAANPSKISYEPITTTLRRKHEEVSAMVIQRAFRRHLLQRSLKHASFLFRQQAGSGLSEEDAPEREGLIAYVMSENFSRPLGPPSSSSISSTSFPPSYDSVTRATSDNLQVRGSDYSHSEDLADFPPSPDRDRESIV
Summary of the method: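 Part of an eight-assay CiPA panel run on a QPatch HT automated patch clamp at 3, 30 and 100 µM, in duplicate. The test compound came from a 30 mM DMSO stock. Data were filtered for seal quality, seal drop and current amplitude, and reported as mean percent inhibition.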

Staphylococcus aureus [5] = assay: Antibacterial activity against Fluoroquinolone-resistant Staphylococcus aureus assessed as reduction in bacterial growth by CLSI based broth microdilution method; format: functional
CYP2D6 = CYP2D6 (Homo sapiens, UniProt P10635); assay: Inhibition of human liver microsome CYP2D6 at 10 uM in presence of NADPH incubated for 10 to 30 mins by LC-MS-MS analysis; format: ADME; settings: human liver microsomes, time 10-30 min
CYP2D6, sequence (P10635 whole entry): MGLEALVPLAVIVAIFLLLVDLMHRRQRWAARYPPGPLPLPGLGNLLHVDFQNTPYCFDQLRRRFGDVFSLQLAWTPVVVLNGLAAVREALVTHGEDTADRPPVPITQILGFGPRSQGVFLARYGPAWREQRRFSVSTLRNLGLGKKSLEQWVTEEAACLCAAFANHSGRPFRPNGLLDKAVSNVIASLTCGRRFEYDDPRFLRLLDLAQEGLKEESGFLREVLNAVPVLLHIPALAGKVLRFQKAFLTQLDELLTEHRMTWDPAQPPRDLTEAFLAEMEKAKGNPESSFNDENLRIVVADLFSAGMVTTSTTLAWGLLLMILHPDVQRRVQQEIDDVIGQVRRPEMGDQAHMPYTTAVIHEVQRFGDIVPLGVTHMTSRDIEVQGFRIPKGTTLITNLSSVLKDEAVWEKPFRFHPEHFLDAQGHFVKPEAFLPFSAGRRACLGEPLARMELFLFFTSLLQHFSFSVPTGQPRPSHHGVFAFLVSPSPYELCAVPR

CYP3A4 [6] = target: T1, CYP3A4; assay: Residual activity of human liver microsome CYP3A4 at 0.3 uM in presence of NADPH incubated for 10 to 30 mins by LC-MS-MS analysis; settings: human liver microsomes
[7] = target: Sodium channel protein type 5 subunit alpha (Homo sapiens, UniProt Q14524); assay: Activation of recombinant human Nav1.5 late expressed in human HEK293 cells assessed as activation of late current at 3 uM by automated Qpatch clamp assay relative to control; format: ADME, cell-based; settings: hek293, 3 µM
Sodium channel protein type 5 subunit alpha, sequence (Q14524 whole entry): as the sequence (Q14524 whole entry) above
Summary of the method: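 Part of an eight-assay CiPA panel run in duplicate on an automated QPatch HT patch-clamp system at 3, 30 and 100 µM. Test compound came from a 30 mM DMSO stock. Records were filtered for seal quality, seal drop and current amplitude, and mean percent values are reported.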

[8] = target: Sodium channel protein type 2 subunit alpha (Homo sapiens) (UniProt Q99250); assay: Inhibition of recombinant human full length Nav1.2 expressed in CHO-K1 cells at 100 uM by manual patch clamp assay relative to control; format: cell-based; summary of the method: as §1
[9] = Cytotoxicity against human HepaRG assessed as reduction in cell viability at 0.01 uM incubated for 24 hrs by Cell-Titer Glo assay; format: cell-based; settings: HepaRG cells, read-out: INH
Summary of the method: (§2)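 ATP-based viability read-out in HepaRG cells over a five-point concentration series (0.01, 0.1, 1, 10, 100 µM). Results are given as % cytotoxicity at each concentration.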

Enterococcus faecium [10] = assay: Antibacterial activity against Vancomycin-resistant Enterococcus faecium LSI-3340 assessed as reduction in bacterial growth by CLSI based broth microdilution method; format: functional
[11] = Cytotoxicity against human HepaRG assessed as reduction in cell viability at 0.1 uM incubated for 24 hrs by Cell-Titer Glo assay; format: cell-based; settings: HepaRG cells, read-out: INH; summary of the method: as §2
Staphylococcus aureus [12] = assay: Antibacterial activity against methicillin-resistant Staphylococcus aureus DRL-3161 assessed as reduction in bacterial growth by CLSI based broth microdilution method; format: functional
Staphylococcus aureus [13] = assay: Antibacterial activity against Staphylococcus aureus USA300 assessed as reduction in bacterial growth by CLSI based broth microdilution method; format: functional
[14] = Aqueous solubility of compound at 100 uM incubated for 90 mins by LC-MS/MS analysis; format: physicochemical; settings: buffer
Summary of the method: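 Kinetic solubility measured in buffered aqueous solution at pH 7.4.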

Streptococcus pyogenes = assay: Antibacterial activity against Streptococcus pyogenes LSI-1235 assessed as reduction in bacterial growth by CLSI based broth microdilution method; format: functional
KCNQ1 = KCNQ1 (Homo sapiens, UniProt P51787); assay: Inhibition of recombinant human KCNQ1 expressed in CHO-K1 cells at 3 uM by automated Qpatch clamp assay relative to control; format: ADME, cell-based; settings: CHO-K1 cells expressing recombinant human KCNQ1
Summary of the method: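 KCNQ1/hminK current recorded in duplicate on an automated QPatch HT at 3, 30 and 100 µM, from a 30 mM DMSO stock. Records were filtered for seal quality, seal drop and current amplitude. Peak outward current was evoked by a step to 60 mV. Block is the test-compound amplitude divided by control, where control is the mean over 15 s at the end of the control period. Chromanol 293B was the positive control.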

[15] = target: Voltage-gated inwardly rectifying potassium channel KCNH2 (Homo sapiens, UniProt Q12809); assay: Inhibition of human ERG
Staphylococcus aureus [16] = assay: Potency index, ratio of MIC90 of ciprofloxacin to MIC90 of compound for antibacterial activity against Fluoroquinolone-resistant Staphylococcus aureus assessed as reduction in bacterial growth by CLSI based broth microdilution method; format: functional
CYP3A4 [17] = target: T1, CYP3A4; assay: Residual activity of human liver microsome CYP3A4 at 1 uM in presence of NADPH incubated for 10 to 30 mins by LC-MS-MS analysis; settings: human liver microsomes
Staphylococcus aureus [18] = assay: Antibacterial activity against Staphylococcus aureus ATCC 29213 assessed as reduction in bacterial growth by CLSI based broth microdilution method; format: functional
[19] = Inhibition of Staphylococcus aureus topoisomerase IV using kDNA as substrate incubated for 30 mins by gel electrophoresis analysis; settings: read-out: IC50

## COc1ccc2ncc(F)c(CC[C@@]3(O)CO[C@@H]4[C@@H](NCc5cc6c(cn5)OCCO6)CO[C@@H]43)c2n1
CYP2C9
  inhibition at 10 µM: < 50%
Enterococcus faecium [1]
  MIC: 2 µg/mL (≈ 4.01 µM)
[2]
  Papp B→A at 10 µM: 85.3 ×10⁻⁶ cm/s
CYP3A4 [3]
  residual activity at 3 µM: 60.4%
[4]
  inhibition: 68%
Nav1.5 (late current)
  inhibition at 100 µM: 50.9%
Staphylococcus aureus [5]
  MIC90: 2 µg/mL (≈ 4.01 µM)
CYP2D6
  inhibition at 10 µM: < 50%
CYP3A4 [6]
  residual activity at 0.3 µM: 89.9%
[7]
  Activity: 3.4%
[8]
  inhibition: 78%
[9]
  cytotoxicity at 24 h, 0.01 µM: 6%
Enterococcus faecium [10]
  MIC: 0.25 µg/mL (≈ 0.501 µM)
[11]
  cytotoxicity at 24 h, 0.1 µM: 4%
Staphylococcus aureus [12]
  MIC: 1 µg/mL (≈ 2.01 µM)
Staphylococcus aureus [13]
  MIC: 2 µg/mL (≈ 4.01 µM)
[14]
  solubility at […], 100 µM: 76.2 µM (≈ 38 µg/mL)
Streptococcus pyogenes
  MIC: ≤ 0.12 µg/mL
KCNQ1
  inhibition at 3 µM: -2.9%
[15]
  IC50: 66 µM
Staphylococcus aureus [16]
  Ratio: 16
CYP3A4 [17]
  residual activity at 1 µM: 60.4%
Staphylococcus aureus [18]
  MIC: 1 µg/mL (≈ 2.01 µM)
[19]
  IC50: 7.4 µM
